This note sets out measurements from article PMC3158287 (Nature chemical biology, 2011).

One experiment deals with T1, ORP4L-Myc-His (Homo sapiens, UniProt Q969R2).
T1 sequence (Q969R2 1-916): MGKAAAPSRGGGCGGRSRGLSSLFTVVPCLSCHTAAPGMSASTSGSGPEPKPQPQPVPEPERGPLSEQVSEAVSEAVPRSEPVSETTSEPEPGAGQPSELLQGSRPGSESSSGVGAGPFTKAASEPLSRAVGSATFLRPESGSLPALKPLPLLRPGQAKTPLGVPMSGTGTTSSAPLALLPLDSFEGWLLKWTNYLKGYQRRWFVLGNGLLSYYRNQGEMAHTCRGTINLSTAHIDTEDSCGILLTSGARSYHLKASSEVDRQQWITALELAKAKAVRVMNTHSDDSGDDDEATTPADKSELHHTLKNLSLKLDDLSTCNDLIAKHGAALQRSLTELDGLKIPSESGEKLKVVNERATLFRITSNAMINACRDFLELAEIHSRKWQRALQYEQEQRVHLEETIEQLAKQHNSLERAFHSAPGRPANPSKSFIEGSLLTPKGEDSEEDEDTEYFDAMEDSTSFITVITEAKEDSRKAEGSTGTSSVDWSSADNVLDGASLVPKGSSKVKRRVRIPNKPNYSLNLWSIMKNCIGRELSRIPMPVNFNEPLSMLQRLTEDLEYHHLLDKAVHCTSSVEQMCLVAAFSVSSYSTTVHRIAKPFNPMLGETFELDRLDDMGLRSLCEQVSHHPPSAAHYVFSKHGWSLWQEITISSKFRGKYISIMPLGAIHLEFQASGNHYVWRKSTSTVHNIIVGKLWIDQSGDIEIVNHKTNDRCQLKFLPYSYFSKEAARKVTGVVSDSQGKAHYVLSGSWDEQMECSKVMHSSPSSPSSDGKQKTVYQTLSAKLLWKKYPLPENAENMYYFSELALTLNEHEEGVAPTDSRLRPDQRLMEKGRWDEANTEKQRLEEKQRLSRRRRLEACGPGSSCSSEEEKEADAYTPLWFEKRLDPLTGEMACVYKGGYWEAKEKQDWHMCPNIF
Nature of the experiment: [3H]25-OHC charcoal-dextran binding assay, ORP4L-Myc-His.

Another experiment concerns HCT-116 p21^−/− cells. Kind of experiment: Cell viability assay, HCT-116 p21-/-. The experiment is classed as cell-based, human. As to conditions: GI50 after 48 h. The procedure, abridged:
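HCT-116 p21+/+ and p21−/− cells were seeded in 96-well plates and rested 24 h. A time-zero plate was read with CellTiter-Blue (resazurin) after 90 min at 37 °C, fluorescence 544 nm ex / 590 nm em. Serially diluted test compound was added as 4× solution. Viability was re-read at 48 h and GI50 derived. For coadministration, 10 μM 25-OHC was added with test compound at 250 nM or 10 nM.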

Experiment [1] concerns HeLa cells overexpressing wild-type OSBP. Kind of experiment: Overexpression-viability assay, wild-type OSBP-Myc-His. The experiment is classed as cell-based, human. As to conditions: 48 h, versus lacZ.
In experiment [2] the test system is HeLa cells overexpressing ORP4L. Nature of the experiment: Overexpression-viability assay, ORP4L-Myc-His. As to conditions: 48 h, versus lacZ. The experiment is classed as cell-based, human.
For experiment [3], the target named is T2, OSBP (Homo sapiens, UniProt P22059).
T2 sequence (P22059 1-807): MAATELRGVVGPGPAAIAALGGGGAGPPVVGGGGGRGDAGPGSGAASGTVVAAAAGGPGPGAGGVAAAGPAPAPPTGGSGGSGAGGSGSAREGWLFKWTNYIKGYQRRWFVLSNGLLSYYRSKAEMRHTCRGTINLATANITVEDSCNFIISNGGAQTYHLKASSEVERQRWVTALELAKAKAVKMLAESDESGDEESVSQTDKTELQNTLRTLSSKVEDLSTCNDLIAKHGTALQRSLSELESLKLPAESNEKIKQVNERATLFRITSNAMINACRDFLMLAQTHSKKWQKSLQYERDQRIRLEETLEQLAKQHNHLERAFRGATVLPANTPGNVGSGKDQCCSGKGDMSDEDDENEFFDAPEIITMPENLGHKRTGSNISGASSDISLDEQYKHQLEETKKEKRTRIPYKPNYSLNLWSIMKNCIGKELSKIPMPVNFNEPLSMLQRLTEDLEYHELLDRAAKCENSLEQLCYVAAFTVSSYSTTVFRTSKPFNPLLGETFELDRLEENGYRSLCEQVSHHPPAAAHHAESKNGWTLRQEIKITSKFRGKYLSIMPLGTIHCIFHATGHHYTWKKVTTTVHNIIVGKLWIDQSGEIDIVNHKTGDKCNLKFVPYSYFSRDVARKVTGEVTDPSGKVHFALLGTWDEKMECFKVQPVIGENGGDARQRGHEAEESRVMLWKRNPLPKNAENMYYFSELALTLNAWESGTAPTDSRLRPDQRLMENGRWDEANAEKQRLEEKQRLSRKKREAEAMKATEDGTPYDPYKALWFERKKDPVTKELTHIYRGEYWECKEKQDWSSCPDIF
Kind of experiment: OSBP localization by immunofluorescence microscopy, HCT-116. The experiment is classed as cell-based. The note with it: HCT-116 cells, 4 h; 5 μM schweinfurthin A, 10 nM OSW-1, 20 nM cephalostatin 1. The procedure, abridged:
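Cells on coverslips were grown 72 h, then given test compound or vehicle (4 h for HCT-116). They were fixed 10 min in 3.7% formaldehyde/PBS and permeabilised 5 min in 0.5% Triton X-100. Blocking used Image-iT FX, then 1% BSA/PBS. Rabbit anti-OSBP (N-terminus) and mouse anti-p230 were applied overnight at 4 °C, then Alexa Fluor secondaries for 60 min with Hoechst 33258. Imaging was by confocal microscopy.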

Experiment [4] has as its target T2, OSBP. Nature of the experiment: OSBP protein levels by western blotting. The experiment is classed as cell-based. As to conditions: HCT-116 cells. The procedure, abridged:
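HCT-116 cells were treated with test compound at 50 nM or 10 nM over a time course including 24 h. Some samples also received proteasome inhibitor MG-132 or lactacystin. OSBP was measured by western blotting with polyclonal rabbit anti-OSBP (N-terminus) antibody. Data are n = 3, compared with vehicle-treated cells by two-tailed Student's t-test.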
A general note: A western blot detects proteins with antibodies after separation by electrophoresis.

SMILES strings stand for the structures.

Turning to `COc1ccc(C(=O)O[C@H]2[C@H](O[C@@H]3[C@@H](OC(C)=O)[C@H](O[C@H]4C[C@H]5[C@@H]6CC=C7C[C@@H](O)CC[C@]7(C)[C@H]6CC[C@]5(C)[C@@]4(O)[C@H](C)C(=O)CCC(C)C)OC[C@@H]3O)OC[C@@H](O)[C@@H]2O)cc1` [OSW-1], the inhibitory constant (Ki) at ORP4L-Myc-His (read-out: Ki, ORP4L-Myc-His, competition with 20 nM [3H]25-OHC, mean ± s.d.) came to 0.054 ± 0.011 µM. In addition, the “p21^−/− selectivity of growth inhibition (HCT-116 p21^−/− versus wild-type)” value in the experiment on HCT-116 p21^−/− cells is “selectively growth-inhibitory”. Besides, the “Desensitization factor by OSBP overexpression (relative GI30)” value in experiment [1] is reported as 2–5. The “Desensitization factor by ORP4L overexpression (relative GI30)” value in experiment [2] is recorded as 2–5. For the same compound, the OSBP localization entry on OSBP [3] is “localize to a perinuclear position that did not localize with p230”. Moreover, the “Reduction in OSBP protein levels” value on OSBP [4] (10 nM, 24 h) was “approximately 75%”.
Turning to `CC(C)=CCC/C(C)=C/Cc1c(O)cc(/C=C/c2cc(O)c3c(c2)C[C@@H]2C(C)(C)[C@H](O)[C@H](O)C[C@@]2(C)O3)cc1O` [schweinfurthin A], at ORP4L-Myc-His (ratio of Ki values ORP4L / OSBP), the “Factor by which affinity for ORP4L is lower than affinity for OSBP” value was ~ 40. In the experiment with HCT-116 p21^−/− cells, the “p21^−/− selectivity of growth inhibition (HCT-116 p21^−/− versus wild-type)” value is listed as “selectively growth-inhibitory”. Further, in experiment [1], the “Desensitization factor by OSBP overexpression (relative GI30)” value is reported as 2–5. The “Desensitization factor by ORP4L overexpression (relative GI30)” value in experiment [2] is listed as 2–5. Besides, at OSBP [3], the OSBP localization entry was “accumulate at perinuclear positions with a large degree of co-localization with the trans-Golgi marker p230”. Also, the “Effect on OSBP levels (compound alone)” value at OSBP [4] (25-OHC 10 μM) is given as “no effect”.

A word on the Ki: it is the dissociation constant of the complex between target and ligand, obtained from inhibition or displacement.
